The values below come from ChEMBL document CHEMBL5678799 (Biochem J, 2009).

Assay [1] concerns the target Tyrosine-protein kinase Lck (Homo sapiens) (UniProt P06239). Nature of the assay: Inhibition of recombinant human N-terminal His6-tagged LCK (2 to 509 residues) expressed in baculovirus infected Sf21 cells assessed as remaining activity at 10 uM using KVEKIGEGTYGVVYK as substrate incubated for 30 mins in presence of [gamma-33P]ATP by filter binding method relative to control. The method, boiled down: (§1)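 Assays ran 30 min at 21 °C, robotically and in the linear range. Remaining activity is given relative to incubations lacking compound, as the average of triplicate determinations ± S.D.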

The next assay concerns the target mTORC2 (Homo sapiens) (UniProt P42345+Q6R327+Q9BVC4+Q9BPZ7). Conditions: HEK293, dose 30-1000 nM, time 30.0 min.
For assay [2], the target named is cAMP-dependent protein kinase catalytic subunit alpha (Homo sapiens) (UniProt P17612). The assay is described as follows: Inhibition of recombinant human N-terminal GST-tagged PKAalpha (2 to 351 residues) expressed in Escherichia coli assessed as remaining activity at 1 uM using Kemptide as substrate incubated for 30 mins in presence of [gamma-33P]ATP by filter binding method relative to control. The method, boiled down:
(§2)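 Panel assays were run for 30 min at 21 °C, within the linear range for time and enzyme. […] Results are percent activity remaining relative to compound-free control, averaged from triplicate ± S.D.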

Assay [3] addresses Serine/threonine-protein kinase N2 (Homo sapiens) (UniProt Q16513). The assay is described as follows: Inhibition of recombinant N-terminal His6/FLAG-tagged human PRK2 (501 to 984 residues) expressed in baculovirus infected Sf21 cells assessed as remaining activity at 10 uM using S6 peptide as substrate incubated for 30 mins in presence of [gamma-33P]ATP by filter binding method relative to control. In a few lines: (§3)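 Kinase panel run robotically at 21 °C for 30 min, linear in time and enzyme. […] Compound tested at 1 or 10 µM. Activity given as percentage of incubations without compound, mean of triplicates ± S.D.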

In assay [4] the target is Serine/threonine-protein kinase PLK1 (Homo sapiens) (UniProt P53350). The assay is described as follows: Inhibition of recombinant human N-terminal His6-tagged PLK1 (1 to 603 residues) expressed in baculovirus infected Sf21 cells assessed as remaining activity at 1 uM using ISDELMDATFADQEAKKK as substrate incubated for 30 mins in presence of [gamma-33P]ATP by filter binding method relative to control. The method, boiled down:
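Radiometric panel assay run robotically at 21 °C for 30 min, linear in time and enzyme. […] Activity is expressed as percentage of the compound-omitted control, averaged from triplicates ± S.D.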

The target of assay [5] is AMPK alpha1/beta2/gamma1 (Homo sapiens) (UniProt O43741+P54619+Q13131). The assay is described as follows: Inhibition of recombinant N-terminal His6-tagged human AMPKalpha1 (11 to 559 residues)/AMPKbeta2 (1 to 272 residues)/AMPKgamma1 (1 to 331 residues) expressed in baculovirus infected Sf21 cells assessed as remaining activity at 10 uM using SAMS as substrate incubated for 30 mins in presence of [gamma-33P]ATP by filter binding method relative to control. The method, boiled down: (§4)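 Run robotically for 30 min at 21 °C under linear conditions. Compound at 1 or 10 µM. Percentage activity remaining versus control without compound, triplicate mean ± S.D.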

Assay [6] deals with Eukaryotic elongation factor 2 kinase (Homo sapiens) (UniProt O00418). Nature of the assay: Inhibition of recombinant human N-terminal GST-tagged EF2K (2 to 725 residues) expressed in Escherichia coli assessed as remaining activity at 1 uM using RKKFGESKTKTKEFL as substrate incubated for 30 mins in presence of [gamma-33P]ATP by filter binding method relative to control. The method, boiled down: as §3

The target of assay [7] is Casein kinase I isoform delta (Homo sapiens) (UniProt P48730). The assay is described as follows: Inhibition of recombinant human N-terminal GST-tagged CK1delta (1 to 415 residues) expressed in Escherichia coli assessed as remaining activity at 10 uM using RRKDLHDDEEDEAMSITA as substrate incubated for 30 mins in presence of [gamma-33P]ATP by filter binding method relative to control. In a few lines: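 Robotic radiometric panel assay, 30 min at room temperature (21 °C), with 10 mM magnesium acetate. […] Compound at 1 or 10 µM. Residual activity expressed relative to compound-free control; triplicate average ± S.D.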

For assay [8], the target named is Ephrin type-A receptor 2 (Homo sapiens) (UniProt P29317). The assay is described as follows: Inhibition of recombinant human N-terminal GST-tagged EPHA2 (591 to 976 residues) expressed in Escherichia coli assessed as remaining activity at 10 uM using Poly (Glu,Tyr) as substrate incubated for 30 mins in presence of [gamma-33P]ATP by filter binding method relative to control. In a few lines: as §4

Assay [9] has as its target Serine/threonine-protein kinase 3 (Homo sapiens) (UniProt Q13188). The assay is described as follows: Inhibition of recombinant human N-terminal GST-tagged MST2 (2 to 491 residues) expressed in baculovirus infected Sf21 cells assessed as remaining activity at 1 uM using MBP as substrate incubated for 30 mins in presence of [gamma-33P]ATP by filter binding method relative to control. In a few lines:
as §2

In assay [10] the target is MAP kinase-interacting serine/threonine-protein kinase 2 (Homo sapiens) (UniProt Q9HBH9). The assay is described as follows: Inhibition of recombinant human N-terminal GST/C-terminal His6-tagged MNK2alpha (2 to 465 residues) expressed in Escherichia coli assessed as remaining activity at 10 uM using eIF4E as substrate incubated for 30 mins in presence of [gamma-33P]ATP by filter binding method relative to control.

Assay [11] is described as follows: Inhibition of recombinant human N-terminal His6-tagged PKBbeta S474D mutant (120 to 481 residues) expressed in baculovirus infected Sf21 cells assessed as remaining activity at 10 uM using crosstide peptide as substrate incubated for 30 mins in presence of [gamma-33P]ATP by filter binding method relative to control. Conditions: condition cancer, 0.5 h. The method, boiled down:
as §1

Assay [12] deals with Ribosomal protein S6 kinase alpha-3 (Homo sapiens) (UniProt P51812). Nature of the assay: Inhibition of recombinant human N-terminal His6-tagged RSK2 (2 to 740 residues) expressed in baculovirus infected Sf21 cells assessed as remaining activity at 10 uM using KKLNRTLSVA as substrate incubated for 30 mins in presence of [gamma-33P]ATP by filter binding method relative to control. In a few lines:
as §1

The target in assay [13] is Maternal embryonic leucine zipper kinase (Homo sapiens) (UniProt Q14680). Nature of the assay: Inhibition of recombinant human N-terminal GST/C-terminal His6-tagged MELK (2 to 651 residues) expressed in Escherichia coli assessed as remaining activity at 1 uM using KKLNRTLSFAEPG as substrate incubated for 30 mins in presence of [gamma-33P]ATP by filter binding method relative to control. The method, boiled down:
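Incubation was 30 min at room temperature (21 °C) under conditions linear with time and enzyme amount. Activity is reported as percent of control lacking compound, triplicate mean ± S.D.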

Another assay has as its system MEF. Nature of the assay: Inhibition of mTORC2 in MEF cells assessed as reduction in NDRG1 phosphorylation incubated ay 1 uM for 30 mins by immunoblot analysis. It counts as cell-based. Conditions: Mus musculus. The method, boiled down:
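Cells (MEFs, wild-type or knockout, or HeLa) kept in 10% serum, then exposed 30 min to inhibitor or vehicle at the stated level. Washed twice in ice-cold PBS and lysed in Tris lysis buffer with CHAPS, phosphatase and protease inhibitors. Lysates cleared at 18000 g and immunoblotted with phospho-specific antibodies and ECL detection. Blots are representative of three experiments.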

Calls of active or inactive are those of the source. The calls are words filed in the database; no cut-off is given here.

Sequence of Ephrin type-A receptor 2 (Homo sapiens) (P29317 whole entry, the tested form may be a part): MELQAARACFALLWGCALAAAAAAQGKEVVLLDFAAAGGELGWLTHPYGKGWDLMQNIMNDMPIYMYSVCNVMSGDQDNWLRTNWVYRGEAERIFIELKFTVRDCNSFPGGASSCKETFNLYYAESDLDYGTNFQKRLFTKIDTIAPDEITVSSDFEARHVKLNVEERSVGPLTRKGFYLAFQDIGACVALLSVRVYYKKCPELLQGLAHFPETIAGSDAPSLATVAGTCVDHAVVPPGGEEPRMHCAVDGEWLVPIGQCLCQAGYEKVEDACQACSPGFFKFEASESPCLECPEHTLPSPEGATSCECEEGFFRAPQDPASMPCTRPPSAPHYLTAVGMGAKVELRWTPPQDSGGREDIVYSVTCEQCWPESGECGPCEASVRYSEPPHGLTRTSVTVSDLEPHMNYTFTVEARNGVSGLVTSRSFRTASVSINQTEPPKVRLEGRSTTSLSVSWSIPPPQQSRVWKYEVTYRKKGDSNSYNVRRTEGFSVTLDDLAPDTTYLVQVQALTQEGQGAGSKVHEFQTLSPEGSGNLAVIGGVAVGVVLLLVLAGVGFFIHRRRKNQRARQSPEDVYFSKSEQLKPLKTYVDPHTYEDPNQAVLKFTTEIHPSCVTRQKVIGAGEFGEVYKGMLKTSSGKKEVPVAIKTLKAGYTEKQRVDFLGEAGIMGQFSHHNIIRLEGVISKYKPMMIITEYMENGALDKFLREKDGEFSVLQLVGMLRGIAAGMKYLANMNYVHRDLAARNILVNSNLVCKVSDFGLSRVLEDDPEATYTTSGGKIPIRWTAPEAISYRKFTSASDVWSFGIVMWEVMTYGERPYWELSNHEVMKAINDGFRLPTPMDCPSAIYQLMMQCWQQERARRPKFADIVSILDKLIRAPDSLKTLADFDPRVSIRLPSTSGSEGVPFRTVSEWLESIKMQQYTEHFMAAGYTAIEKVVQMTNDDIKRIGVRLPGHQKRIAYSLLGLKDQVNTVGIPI
Sequence of Serine/threonine-protein kinase N2 (Homo sapiens) (Q16513 whole entry, looked up, the tested form may be a part): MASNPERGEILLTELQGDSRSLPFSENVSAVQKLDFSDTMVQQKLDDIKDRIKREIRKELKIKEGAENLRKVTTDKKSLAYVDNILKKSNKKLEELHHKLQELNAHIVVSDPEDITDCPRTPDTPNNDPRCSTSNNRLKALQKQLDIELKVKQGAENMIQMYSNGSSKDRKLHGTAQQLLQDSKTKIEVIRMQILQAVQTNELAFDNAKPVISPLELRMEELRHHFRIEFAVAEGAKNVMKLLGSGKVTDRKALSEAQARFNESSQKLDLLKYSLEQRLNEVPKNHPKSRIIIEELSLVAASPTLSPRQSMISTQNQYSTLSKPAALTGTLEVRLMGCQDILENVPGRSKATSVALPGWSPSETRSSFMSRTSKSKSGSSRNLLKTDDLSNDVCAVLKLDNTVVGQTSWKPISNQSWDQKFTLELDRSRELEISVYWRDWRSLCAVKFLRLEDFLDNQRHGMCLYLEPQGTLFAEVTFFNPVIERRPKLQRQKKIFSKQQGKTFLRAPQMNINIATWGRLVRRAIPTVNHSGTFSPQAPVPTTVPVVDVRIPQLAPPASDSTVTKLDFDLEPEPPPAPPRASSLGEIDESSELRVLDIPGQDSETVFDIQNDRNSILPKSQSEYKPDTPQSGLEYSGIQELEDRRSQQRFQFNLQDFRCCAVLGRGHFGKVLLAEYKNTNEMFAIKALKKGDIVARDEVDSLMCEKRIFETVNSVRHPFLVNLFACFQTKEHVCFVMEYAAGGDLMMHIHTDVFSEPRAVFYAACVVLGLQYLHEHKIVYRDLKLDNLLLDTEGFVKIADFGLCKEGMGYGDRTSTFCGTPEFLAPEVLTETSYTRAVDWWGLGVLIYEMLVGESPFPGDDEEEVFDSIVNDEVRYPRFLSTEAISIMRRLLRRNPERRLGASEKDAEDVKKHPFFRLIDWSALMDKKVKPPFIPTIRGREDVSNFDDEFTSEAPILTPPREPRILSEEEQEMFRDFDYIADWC
Sequence of Serine/threonine-protein kinase PLK1 (Homo sapiens) (P53350 whole entry, the tested form may be a part): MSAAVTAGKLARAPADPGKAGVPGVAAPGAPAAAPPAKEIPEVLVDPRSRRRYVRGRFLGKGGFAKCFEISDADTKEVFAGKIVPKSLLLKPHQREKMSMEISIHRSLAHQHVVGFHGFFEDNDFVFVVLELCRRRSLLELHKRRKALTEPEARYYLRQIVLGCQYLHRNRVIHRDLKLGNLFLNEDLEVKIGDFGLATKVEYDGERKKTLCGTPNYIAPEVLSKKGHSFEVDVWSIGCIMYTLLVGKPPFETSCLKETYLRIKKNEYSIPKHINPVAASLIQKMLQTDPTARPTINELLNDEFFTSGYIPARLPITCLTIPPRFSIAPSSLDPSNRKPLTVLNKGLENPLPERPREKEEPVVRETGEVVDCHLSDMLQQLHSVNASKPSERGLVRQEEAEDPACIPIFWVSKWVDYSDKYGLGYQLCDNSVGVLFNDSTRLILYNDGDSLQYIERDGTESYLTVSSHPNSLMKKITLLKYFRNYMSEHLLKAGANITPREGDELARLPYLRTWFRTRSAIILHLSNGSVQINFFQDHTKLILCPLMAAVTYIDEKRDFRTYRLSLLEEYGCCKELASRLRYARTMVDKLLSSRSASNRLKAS
Sequence of Ribosomal protein S6 kinase alpha-3 (Homo sapiens) (P51812 whole entry, the tested form may be a part): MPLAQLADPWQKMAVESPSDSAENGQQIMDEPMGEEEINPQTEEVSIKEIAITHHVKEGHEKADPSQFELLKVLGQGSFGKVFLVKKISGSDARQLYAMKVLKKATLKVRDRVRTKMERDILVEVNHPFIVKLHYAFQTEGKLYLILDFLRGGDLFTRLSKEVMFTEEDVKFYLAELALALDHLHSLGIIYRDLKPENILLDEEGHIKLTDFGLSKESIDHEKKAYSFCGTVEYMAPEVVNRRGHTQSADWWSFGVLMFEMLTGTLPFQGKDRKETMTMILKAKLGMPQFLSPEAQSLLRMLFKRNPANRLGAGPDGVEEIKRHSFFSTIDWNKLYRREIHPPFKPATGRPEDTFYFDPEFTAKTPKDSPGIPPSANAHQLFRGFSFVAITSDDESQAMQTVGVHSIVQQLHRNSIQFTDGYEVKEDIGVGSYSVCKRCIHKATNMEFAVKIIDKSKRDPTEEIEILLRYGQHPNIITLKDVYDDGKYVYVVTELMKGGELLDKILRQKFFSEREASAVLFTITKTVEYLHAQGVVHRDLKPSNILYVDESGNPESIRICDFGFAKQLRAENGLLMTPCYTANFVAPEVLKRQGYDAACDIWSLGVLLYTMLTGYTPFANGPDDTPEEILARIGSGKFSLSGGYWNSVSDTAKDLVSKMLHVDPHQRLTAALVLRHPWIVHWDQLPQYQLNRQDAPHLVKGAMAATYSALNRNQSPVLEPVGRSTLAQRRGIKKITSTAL
Sequence of Maternal embryonic leucine zipper kinase (Homo sapiens) (Q14680 whole entry, looked up, the tested form may be a part): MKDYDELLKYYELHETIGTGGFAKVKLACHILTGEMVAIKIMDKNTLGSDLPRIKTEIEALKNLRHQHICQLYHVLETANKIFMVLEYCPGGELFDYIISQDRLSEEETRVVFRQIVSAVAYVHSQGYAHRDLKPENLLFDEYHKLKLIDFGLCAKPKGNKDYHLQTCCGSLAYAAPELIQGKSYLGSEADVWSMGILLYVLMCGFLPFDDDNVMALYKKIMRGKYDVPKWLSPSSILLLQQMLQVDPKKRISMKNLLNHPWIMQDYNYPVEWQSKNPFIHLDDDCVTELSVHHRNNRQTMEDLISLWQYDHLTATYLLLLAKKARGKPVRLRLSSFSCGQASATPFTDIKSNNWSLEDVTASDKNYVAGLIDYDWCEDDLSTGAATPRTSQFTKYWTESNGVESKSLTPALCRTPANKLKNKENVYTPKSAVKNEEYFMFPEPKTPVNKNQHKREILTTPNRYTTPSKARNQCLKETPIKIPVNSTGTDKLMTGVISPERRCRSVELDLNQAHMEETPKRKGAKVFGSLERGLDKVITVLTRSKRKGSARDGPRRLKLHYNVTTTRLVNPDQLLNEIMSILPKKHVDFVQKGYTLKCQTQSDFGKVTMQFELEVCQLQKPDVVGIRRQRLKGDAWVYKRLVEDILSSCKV
Sequence of Casein kinase I isoform delta (Homo sapiens) (P48730 whole entry, looked up, the tested form may be a part, canonical isoform): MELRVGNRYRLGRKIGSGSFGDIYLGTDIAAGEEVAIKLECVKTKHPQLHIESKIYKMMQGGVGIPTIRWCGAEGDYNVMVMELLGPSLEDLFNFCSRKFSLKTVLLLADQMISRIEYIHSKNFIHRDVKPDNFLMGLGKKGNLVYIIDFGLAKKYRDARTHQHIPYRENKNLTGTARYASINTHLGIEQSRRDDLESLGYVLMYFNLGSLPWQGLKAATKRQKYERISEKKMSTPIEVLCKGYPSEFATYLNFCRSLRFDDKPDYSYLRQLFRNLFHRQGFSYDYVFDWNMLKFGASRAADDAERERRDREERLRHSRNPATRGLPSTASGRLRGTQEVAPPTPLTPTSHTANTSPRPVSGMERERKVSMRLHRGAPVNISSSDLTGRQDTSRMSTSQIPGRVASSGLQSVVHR
Sequence of Serine/threonine-protein kinase 3 (Homo sapiens) (Q13188 whole entry, the tested form may be a part): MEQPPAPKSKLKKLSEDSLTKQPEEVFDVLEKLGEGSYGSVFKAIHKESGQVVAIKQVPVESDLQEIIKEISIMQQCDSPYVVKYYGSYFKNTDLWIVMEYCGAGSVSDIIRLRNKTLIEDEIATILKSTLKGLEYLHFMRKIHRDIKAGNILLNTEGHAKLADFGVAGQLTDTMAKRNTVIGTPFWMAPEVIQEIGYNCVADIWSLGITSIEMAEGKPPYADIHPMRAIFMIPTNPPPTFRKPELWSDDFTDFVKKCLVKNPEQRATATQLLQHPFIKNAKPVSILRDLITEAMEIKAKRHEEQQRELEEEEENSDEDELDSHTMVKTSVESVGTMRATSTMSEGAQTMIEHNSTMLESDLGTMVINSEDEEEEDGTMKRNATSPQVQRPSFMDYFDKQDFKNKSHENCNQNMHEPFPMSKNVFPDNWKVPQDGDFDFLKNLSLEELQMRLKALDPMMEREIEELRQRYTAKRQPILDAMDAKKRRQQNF

With `COc1ccc(-c2ccc3c(N4CCOCC4)nc(N4C[C@@H](C)O[C@@H](C)C4)nc3n2)cc1CO` [Ku-0063794], the Activity is 104% in assay [1]; 115% in assay [2]; 105% in assay [3]; 76% in assay [4]; 106% in assay [5]; 88% in assay [6]. The Activity was 109% in assay [7]; 96% in [8]; 81% in assay [9]; 92% in [10]; 107% in [11]; 104% in assay [12]. In addition, the Activity in assay [13] turned out to be 91%. On mTORC2 (Homo sapiens), the inhibition entry was “Dose-Dependent Effect”. Moreover, the inhibition entry in the assay with MEF was “Active”.
